Test results published in ChEMBL document CHEMBL4732082, “Development of novel benzimidazole-derived neddylation inhibitors for suppressing tumor growth invitro and invivo” (Eur J Med Chem, 2021).
The source made the active and inactive calls. The rule behind the calls is not given here.

Experiments:
[1] = molecular target: T1, NEDD8-activating enzyme E1 regulatory subunit (Homo sapiens) (UniProt Q13564); experiment: Inhibition of NAE (unknown origin)-mediated neddylation assessed as suppression of cullin1-Nedd8 adduct formation at 25 uM preincubated for 10 mins followed by ATP addition and measured after 30 mins by immunoblot analysis relative to control; conditions: time 40.0 min
T1 sequence (whole entry): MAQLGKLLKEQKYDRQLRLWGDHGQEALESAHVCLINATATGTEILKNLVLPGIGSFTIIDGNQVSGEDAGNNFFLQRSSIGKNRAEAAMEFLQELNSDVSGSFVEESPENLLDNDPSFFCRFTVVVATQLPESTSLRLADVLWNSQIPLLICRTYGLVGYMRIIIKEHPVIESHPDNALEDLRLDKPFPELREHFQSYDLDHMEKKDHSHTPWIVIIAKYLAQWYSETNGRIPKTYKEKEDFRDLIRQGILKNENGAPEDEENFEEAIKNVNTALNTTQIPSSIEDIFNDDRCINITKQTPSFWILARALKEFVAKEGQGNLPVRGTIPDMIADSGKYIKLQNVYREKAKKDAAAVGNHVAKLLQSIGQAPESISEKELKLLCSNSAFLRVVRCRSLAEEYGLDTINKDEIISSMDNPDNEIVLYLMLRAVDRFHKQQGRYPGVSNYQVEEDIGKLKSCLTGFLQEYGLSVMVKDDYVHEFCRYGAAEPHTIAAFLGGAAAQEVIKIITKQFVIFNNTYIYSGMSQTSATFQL

[2] = test system: A549; experiment: Antiproliferative activity against human A549 cells assessed as inhibition of cell proliferation at 100 uM incubated for 48 hrs by CCK-8 assay relative to control; type: functional; design: scale not given: the % may be the effect or the level left
Method in brief: (§1)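 Cells from ATCC, passaged six times, grown in DMEM with 10% FBS and penicillin/streptomycin at 37 °C under 5% CO2. Seeded at 2500 cells/well, cultured overnight, treated 48 h, viability read by CCK-8. Run in triplicate; values are the mean of three experiments.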

[3] = test system: A549; experiment: Antiproliferative activity against human A549 cells incubated for 48 hrs by CCK-8 assay; type: functional, cell-based; conditions: A549, 48 h; method in brief: as §1
[4] = test system: NCI-H1299; experiment: Antiproliferative activity against human H1299 cells incubated for 48 hrs by CCK-8 assay; type: functional, cell-based; conditions: NCI-H1299, 48 h; method in brief: as §1
[5] = test system: BEAS-2B; experiment: Cytotoxicity against human BEAS-2B cells incubated for 48 hrs by CCK-8 assay; type: cell-based; method in brief: as §1
[6] = molecular target: T1, NEDD8-activating enzyme E1 regulatory subunit (Homo sapiens); experiment: Inhibition of NAE-mediated neddylation in human A549 cells assessed as suppression of cullin1-Nedd8 adduct formation at 12.5 to 25 uM measured after 6 to 12 hrs by Western blot analysis; type: cell-based; conditions: dose 12.5-25 µM, time 6-12 hrs
Method in brief: (§2)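 A549 cells were treated 6 or 12 h with graded concentrations (4.5–75 μM) against a 0.1% DMSO control. Cells were washed in cold PBS, lysed in RIPA on ice and cleared by centrifugation, and protein was normalized. Cullin-Nedd8 was resolved on non-reducing SDS-PAGE and Wee1/p27 under reducing conditions, then detected by Western blot.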

[7] = molecular target: T1, NEDD8-activating enzyme E1 regulatory subunit (Homo sapiens); experiment: Inhibition of NAE-mediated neddylation in human A549 cells assessed as suppression of cullin2-Nedd8 adduct formation at 12.5 to 25 uM measured after 6 to 12 hrs by Western blot analysis; type: cell-based; conditions: dose 12.5-25 µM, time 6-12 hrs; method in brief: as §2
[8] = molecular target: T1, NEDD8-activating enzyme E1 regulatory subunit (Homo sapiens); experiment: Inhibition of NAE-mediated neddylation in human A549 cells assessed as suppression of cullin5-Nedd8 adduct formation at 12.5 to 25 uM measured after 6 to 12 hrs by Western blot analysis; type: cell-based; conditions: dose 12.5-25 µM, time 6-12 hrs; method in brief: as §2
[9] = molecular target: T1, NEDD8-activating enzyme E1 regulatory subunit (Homo sapiens); experiment: Inhibition of NAE-mediated UBE2M neddylation in human A549 cells at 12.5 to 25 uM measured after 6 to 12 hrs by Western blot analysis; type: cell-based; conditions: dose 12.5-25 µM, time 6-12 hrs; method in brief: as §2
[10] = test system: A549; experiment: Induction of Wee1 accumulation in human A549 cells at 50 uM incubated for 6 to 12 hrs by Western blot analysis; type: functional, cell-based; conditions: time 6-12 hrs; method in brief: as §2
[11] = test system: A549; experiment: Induction of apoptosis in human A549 cells assessed as increase in PARP cleavage at 12.5 uM by Western blot analysis; type: functional, cell-based
[12] = test system: A549; experiment: Antitumor activity against human A549 cells xenografted in nude mouse assessed as decrease in tumor volume at 30 mg/kg, ip qd for 5 days on and 2 days off dosing and measured after 24 days post-treatment; type: functional, organism-based; conditions: time 24.0 day
Method in brief: (§3)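 Female nude mice were inoculated subcutaneously with 2×10^6 A549 cells in 0.1 mL PBS. At tumor volume 70–100 mm³, mice were randomized into 5 groups of 6. Dosing was ip or oral gavage, once daily on a 5-days-on/2-days-off schedule, with 10% 2-hydroxypropyl-β-cyclodextrin/water as vehicle control. Body weight and tumor volume were measured every two days; tumors were weighed at sacrifice. Significance by two-tailed Student's t-test.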

[13] = test system: A549; experiment: Antitumor activity against human A549 cells xenografted in nude mouse assessed as inhibition of tumor growth at 60 mg/kg, po qd for 5 days on and 2 days off dosing and measured after 24 days post-treatment; type: functional, organism-based; conditions: time 24.0 day; method in brief: as §3
[14] = test system: A549; experiment: Induction of apoptosis in human A549 cells assessed as early apoptotic cells at 10 uM after 48 hrs by Annexin V-FITC/PI double staining based flow cytometric analysis (reference value: 2.04%); type: functional
[15] = test system: A549; experiment: Induction of apoptosis in human A549 cells assessed as late apoptotic cells at 10 uM after 48 hrs by Annexin V-FITC/PI double staining based flow cytometric analysis (reference value: 4.62%); type: functional
[16] = test system: A549; experiment: Induction of apoptosis in human A549 cells assessed as necrotic cells at 10 uM after 48 hrs by Annexin V-FITC/PI double staining based flow cytometric analysis (reference value: 1.57%); type: functional
[17] = test system: A549; experiment: Induction of apoptosis in human A549 cells assessed as live cells at 20 uM after 48 hrs by Annexin V-FITC/PI double staining based flow cytometric analysis (reference value: 91.8%); type: functional
[18] = test system: A549; experiment: Induction of apoptosis in human A549 cells assessed as late apoptotic cells at 20 uM after 48 hrs by Annexin V-FITC/PI double staining based flow cytometric analysis (reference value: 4.62%); type: functional
[19] = test system: A549; experiment: Induction of apoptosis in human A549 cells assessed as necrotic cells at 20 uM after 48 hrs by Annexin V-FITC/PI double staining based flow cytometric analysis (reference value: 1.57%); type: functional
[20] = test system: A549; experiment: Induction of apoptosis in human A549 cells assessed as live cells at 40 uM after 48 hrs by Annexin V-FITC/PI double staining based flow cytometric analysis (reference value: 91.8%); type: functional
[21] = test system: A549; experiment: Induction of apoptosis in human A549 cells assessed as early apoptotic cells at 40 uM after 48 hrs by Annexin V-FITC/PI double staining based flow cytometric analysis (reference value: 2.04%); type: functional
[22] = test system: A549; experiment: Induction of apoptosis in human A549 cells assessed as late apoptotic cells at 40 uM after 48 hrs by Annexin V-FITC/PI double staining based flow cytometric analysis (reference value: 4.62%); type: functional
[23] = test system: A549; experiment: Induction of apoptosis in human A549 cells assessed as necrotic cells at 40 uM after 48 hrs by Annexin V-FITC/PI double staining based flow cytometric analysis (reference value: 1.57%); type: functional

inhibition [1]: 86.4% | IC50 [3]: 20.4 µM | IC50 [4]: 21.8 µM | inhibition [6]: Active | inhibition [7]: Active | inhibition [8]: Active | inhibition [9]: Active
Compound: CCOc1nc2cccc(C(=O)NCCc3ccc(Cl)cc3Cl)c2n1Cc1ccc(-c2ccccc2-c2nnn[nH]2)cc1
Activity [2]: 83.9% | IC50 [5]: 79.4 µM | Activity [10]: Active | Activity [11]: Active | Activity [12]: Active | Activity [13]: Active | Activity [14]: 2.04% | Activity [15]: 4.62% | Activity [16]: 1.57% | Activity [17]: 72.6% | Activity [18]: 7.03% | Activity [19]: 1.91% | Activity [20]: 63.2% | Activity [21]: 32.1% | Activity [22]: 3.71% | Activity [23]: 1.02%
